The source made the active and inactive calls. No cut-off for these calls is given here.
What was measured:
MCF7 [1] = assay: Induction of Puma gene expression in human MCF7 cells; type: functional, cell-based
Summary of the method: (§1)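 Northern blot: 10 mg RNA (so in the source) isolated 18 h after UV (8.5 J m–2) or doxorubicin (125 mg ml–1 as printed) from MCF7 or U2OS cells and p53-knockdown (lentiviral shRNA) counterparts; hybridized with 32P-labeled full-length cDNA probes for Bax, Noxa, Puma; 18S rRNA loading control.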

[2] = target: Cellular tumor antigen p53 (Mus musculus) (UniProt P02340); assay: Binding affinity to p53 in gamma irradiated mouse thymocyte assessed as cytosolic p21 concentration at 10 uM after 2 hrs
Cellular tumor antigen p53 (Mus musculus), sequence (P02340 whole entry): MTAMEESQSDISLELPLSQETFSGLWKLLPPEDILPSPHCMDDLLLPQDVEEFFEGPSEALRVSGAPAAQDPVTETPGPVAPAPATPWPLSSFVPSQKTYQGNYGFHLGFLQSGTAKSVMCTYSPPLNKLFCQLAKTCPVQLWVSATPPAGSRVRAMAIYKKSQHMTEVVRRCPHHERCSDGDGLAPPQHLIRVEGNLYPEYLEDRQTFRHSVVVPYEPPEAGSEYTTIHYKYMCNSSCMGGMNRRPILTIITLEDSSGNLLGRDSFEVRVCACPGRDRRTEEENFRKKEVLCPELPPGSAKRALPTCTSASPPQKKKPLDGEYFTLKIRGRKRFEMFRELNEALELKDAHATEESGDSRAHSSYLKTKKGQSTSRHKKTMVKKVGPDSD

[3] = target: Cellular tumor antigen p53 (Homo sapiens) (UniProt P04637); assay: Binding affinity to p53 assessed as reduction in mitochondrial-bound p53 level at 50 uM
Cellular tumor antigen p53 (Homo sapiens), sequence (P04637 whole entry, looked up): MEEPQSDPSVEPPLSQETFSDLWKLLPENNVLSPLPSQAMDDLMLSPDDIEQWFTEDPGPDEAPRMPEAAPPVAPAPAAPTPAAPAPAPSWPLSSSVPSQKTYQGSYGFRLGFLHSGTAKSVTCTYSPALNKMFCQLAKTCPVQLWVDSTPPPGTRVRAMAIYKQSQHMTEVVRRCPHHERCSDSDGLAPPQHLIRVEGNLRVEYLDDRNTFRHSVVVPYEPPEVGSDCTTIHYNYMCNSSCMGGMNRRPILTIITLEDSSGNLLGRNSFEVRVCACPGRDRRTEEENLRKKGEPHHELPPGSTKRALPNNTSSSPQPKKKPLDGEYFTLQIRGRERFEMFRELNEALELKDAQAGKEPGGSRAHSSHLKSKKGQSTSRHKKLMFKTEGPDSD
Summary of the method: (§2)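 Cell-free reconstitution: freshly isolated HeLa or Saos-2 mitochondria (40 mg as printed) incubated 1 h at 37 °C with purified baculoviral human wild-type p53 (60 ng) plus compound in MS buffer with CaCl2; mitochondria pelleted, washed three times, p53 cosedimentation by western blot, mt-Hsp75 loading control.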

[4] = target: Cellular tumor antigen p53 (Homo sapiens) (UniProt P04637); assay: Inhibition of p53-dependent transcription of puma in human U2OS cells; type: cell-based
Summary of the method: (§3)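 Northern analysis of U2OS cells, p53 wild-type and shRNA p53-knockdown. Induction by UV 8.5 J m–2 or Dox […]. RNA isolated 18 h after treatment; 10 µg hybridised with 32P-labelled full-length cDNA probes for Bax, Noxa or Puma. 18S rRNA used as loading control.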

[5] = target: Cellular tumor antigen p53 (Mus musculus) (UniProt P02340); assay: Binding affinity to p53 in gamma irradiated mouse thymocyte assessed as cytosolic caspase 8 concentration at 10 uM after 2 hrs
[6] = target: Cellular tumor antigen p53 (Mus musculus) (UniProt P02340); assay: Binding affinity to p53 in gamma irradiated mouse thymocyte assessed as cytosolic Bcl-2 concentration at 10 uM after 2 hrs
Mus musculus = assay: Protection against 9 Gy gamma radiation-induced death in mouse assessed as increase in survival at 40 mg/kg, ip; type: functional; settings: route intraperitoneal
Summary of the method: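 Male C57Bl/6J mice, 8–10 weeks old, given a single 40 mg kg–1 intraperitoneal dose 30 min before total-body gamma irradiation (137Cs, 4 Gy min–1) at 8 or 9 Gy. Survival followed. Ten mice per subgroup; three independent repeats.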

Thymocyte [7] = assay: Induction of Puma gene expression in gamma-induced mouse thymocytes; type: functional, cell-based
Thymocyte [8] = assay: Antiapoptotic activity against dexamethasone-induced apoptosis in mouse thymocyte at 10 uM; type: functional, cell-based
Summary of the method: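 Primary thymocytes from 4-week-old p53-null C57Bl/6 mice, short-term culture; dexamethasone 0.5 mM, 24 h, with compound at 10 mM as printed; viability by trypan blue (0.1%) or annexin/PI FACScan; means ± s.d., n = 3.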

[9] = target: Cellular tumor antigen p53 (Homo sapiens) (UniProt P04637); assay: Inhibition of p53-dependent transcription of puma in doxorubicin-induced human U2OS cells; type: cell-based; summary of the method: as §3
[10] = target: Cellular tumor antigen p53 (Homo sapiens) (UniProt P04637); assay: Binding affinity to p53 assessed as reduction in mitochondrial-bound p53 level at 25 uM; summary of the method: as §2
Thymocyte [11] = assay: Induction of Puma gene expression in mouse thymocytes; type: functional, cell-based
[12] = target: Cellular tumor antigen p53 (Homo sapiens) (UniProt P04637); assay: Inhibition of p53-dependent transcription of noxa in human U2OS cells; type: cell-based; summary of the method: as §3
MCF7 [13] = assay: Induction of Puma gene expression in UV-induced human MCF7 cells; type: functional, cell-based; summary of the method: as §1
[14] = target: Cellular tumor antigen p53 (Homo sapiens) (UniProt P04637); assay: Inhibition of p53 in human ConA cells assessed as effect on cell cycle distribution at 10 uM after 24 hrs; type: cell-based
Summary of the method: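 ConA cells given 10 µM test agent, with or without 10 Gy gamma irradiation. Cell-cycle distribution measured 24 h later.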

[15] = target: Cellular tumor antigen p53 (Mus musculus) (UniProt P02340); assay: Inhibition of p53-dependent transcription of puma in mouse thymocyte
U2OS [16] = assay: Induction of Puma gene expression in doxorubicin-induced human U2OS cells; type: functional, cell-based; summary of the method: as §1
MCF7 [17] = assay: Induction of Bax gene expression in UV-induced human MCF7 cells; type: functional, cell-based; summary of the method: as §1
[18] = Antiapoptotic activity against fas-induced apoptosis in mouse fibroblast assessed as cell survival at 0.1 uM to 10 uM by methylene blue assay in presence of 1 ug/ml cycloheximidine after 24 hrs; type: functional, cell-based
H1299 = assay: Inhibition of TNFalpha induced NF-kappaB activation in human H1299 cells; type: cell-based
[19] = target: Cellular tumor antigen p53 (Homo sapiens) (UniProt P04637); assay: Effect on UV-induced activation of p53 in human ConA cells assessed as beta-galactosidase activity by X-gal staining; type: cell-based
Summary of the method: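 ConA cells carrying a lacZ reporter under a p53-responsive promoter; UV 35 J m–2; β-galactosidase visualized by X-gal staining 24 h after treatment.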

[20] = target: Cellular tumor antigen p53 (Homo sapiens) (UniProt P04637); assay: Binding affinity to p53 assessed as reduction in mitochondrial-bound p53 level at 10 uM; summary of the method: as §2
[21] = target: Cellular tumor antigen p53 (Homo sapiens) (UniProt P04637); assay: Inhibition of p53-mediated transactivation of promoter cyclin G in human H1299 cells at 10 uM after 48 hrs by luciferase reporter assay; type: cell-based
BJ = assay: Induction of p21 mRNA expression in human BJ cells; type: functional, cell-based
Summary of the method: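 Wild-type and p53-deficient cell pairs stimulated with 5-FU ([…] as printed) or gamma irradiation (10 or 15 Gy); p21 mRNA quantified by real-time PCR; means ± s.d., n = 3.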

HEK-293T = assay: Antiapoptotic activity against Bax gene-induced apoptosis in human 293T cells transfected with pTZV3-CMV-Bax at 10 uM after 24 hrs; type: functional, cell-based
Summary of the method: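 Bax delivered by transient transfection of 293T and HT1080 cells with CMV-Bax construct (Lipofectamine Plus); compound at 10 mM as printed; apoptosis scored 24 h after transfection by annexin/PI staining on FACScan.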

[22] = target: Cellular tumor antigen p53 (Homo sapiens) (UniProt P04637); assay: Inhibition of p53-mediated transactivation of p21 in gamma-stimulated human BJ cells at 10 uM after 6 hrs; type: cell-based
HT-1080 = assay: Antiapoptotic activity against Bax gene-induced apoptosis in human HT1080 cells transfected with pTZV3-CMV-Bax at 10 uM after 24 hrs; type: functional, cell-based
[23] = target: Cellular tumor antigen p53 (Homo sapiens) (UniProt P04637); assay: Binding affinity to p53 transfected in human Saos-2 cells harboring pLV-53 assessed as cytosolic p53 concentration at 10 uM after 48 hrs; type: cell-based
[24] = Antiapoptotic activity against gamma irradiation-induced apoptosis in mouse thymocyte assessed as cytosolic Cyt c concentration at 20 uM; type: functional, cell-based
Summary of the method: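 Thymocytes (20 × 10^6) from 5-week-old C57Bl/6J mice irradiated with 10 Gy gamma, with or without compound ([…] as printed); cytosolic fractions isolated 5 h after irradiation and probed for cytochrome c by western blot.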

MCF7 [25] = assay: Induction of Noxa gene expression in human MCF7 cells; type: functional, cell-based; summary of the method: as §1
MCF7 [26] = assay: Induction of Noxa gene expression in UV-induced human MCF7 cells; type: functional, cell-based; summary of the method: as §1
NCI-H1299 = assay: Antiapoptotic activity against staurosporine-induced cell death in human H1299 cells assessed as cell survival at 10 uM after 24 hrs by methylene blue assay; type: functional, cell-based
U2OS [27] = assay: Induction of Noxa gene expression in human U2OS cells; type: functional, cell-based; summary of the method: as §1
[28] = target: Cellular tumor antigen p53 (Homo sapiens) (UniProt P04637); assay: Inhibition of p53-dependent transcription of noxa in human MCF7 cells; type: cell-based
Summary of the method: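 Northern analysis of MCF7 cells, p53 wild-type and shRNA p53-knockdown. Induction by UV 8.5 J m–2 or Dox […]. RNA isolated 18 h after treatment; 10 µg hybridised with 32P-labelled full-length cDNA probes for Bax, Noxa or Puma. 18S rRNA used as loading control.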

## NS(=O)(=O)C#Cc1ccccc1
MCF7 [1]
  Activity: inactive
[2]
  Activity: inactive
[3]
  Activity: Active
[4]
  inhibition: inactive
[5]
  Activity: inactive
[6]
  Activity: inactive
Mus musculus
  Activity: 50%
Thymocyte [7]
  Activity: inactive
Thymocyte [8]
  Activity: inactive
[9]
  inhibition: inactive
[10]
  Activity: Active
Thymocyte [11]
  Activity: inactive
[12]
  inhibition: inactive
MCF7 [13]
  Activity: inactive
[14]
  inhibition: inactive
[15]
  inhibition: inactive
U2OS [16]
  Activity: inactive
MCF7 [17]
  Activity: inactive
[18]
  Activity: inactive
H1299
  inhibition: inactive
[19]
  Activity: inactive
[20]
  Activity: Active
[21]
  inhibition: inactive
BJ
  Activity: inactive
HEK-293T
  Activity: inactive
[22]
  inhibition: inactive
HT-1080
  Activity: inactive
[23]
  Activity: inactive
[24]
  Activity: Active
MCF7 [25]
  Activity: inactive
MCF7 [26]
  Activity: inactive
NCI-H1299
  Activity: inactive
U2OS [27]
  Activity: inactive
[28]
  inhibition: inactive
